Measured values gathered from unrelated publications.
Protocols differ between the studies behind these lines.
Read-out: enzyme activity
ABL1: Tyrosine-protein kinase ABL1 (ABL1, Homo sapiens, UniProt P00519)

Compound	target	mode	method	tested at	remaining activity [%]
Cc1cnc(NC2CCOCC2)nc1-n1cnc(C(=O)NC(CN)c2cc(F)cc(Cl)c2)c1 (stereo not drawn)	ABL1	inhibitor	radiometric	1 µM	103
Cc1[nH]c(/C=C2\C(=O)Nc3ccc(F)cc32)c(C)c1C(=O)N[C@H]1CCN(C(=O)N(C)C)C1	ABL1	inhibitor	–	1 µM	107
Cc1ccc(NC(=O)c2ccc(C)c(C(F)(F)F)c2)cc1C#Cc1nn(C2CCC(O)CC2)c2ncnc(N)c12 (stereo not drawn)	Tyrosine-protein kinase ABL1 (ABL1, Homo sapiens, UniProt P00519, M351T)	–	–	10 µM	0
COc1cc(Nc2cnc(C#N)c(O[C@H](C)CN(C)C)n2)ncc1-c1cnn(C)c1	ABL1	inhibitor	radiometric	1 µM	83
CC(C)(C)c1nc(-c2cccc(NS(=O)(=O)c3c(F)cccc3F)c2F)c(-c2ccnc(N)n2)s1	ABL1	inhibitor	radiometric	1 µM	94
O=C(Nc1cnn(-c2csc(C(=O)NC3COC3)c2)c1)Nc1ccccc1Cl	ABL1	inhibitor	–	5 µM	83.4
CCCOc1ccc(OC)c(F)c1C(=O)c1ccc(C(=O)N[C@@H]2CNC[C@H]2NC(=O)c2ccc3[nH]ncc3c2)cc1	ABL1	inhibitor	–	10 µM	80
CCN(CC)c1ccc(C2=NNC(=O)CC2C)cc1[N+](=O)[O-] (stereo not drawn)	ABL1	inhibitor	–	10 µM	87
COc1cc(Cl)c(C(=O)N[C@@H](CN[C@H]2CC[C@@H](N)CC2)Cc2ccc(C#N)cc2)cc1-c1ccc(CN[C@H](C)c2ccc(C)cc2)o1	ABL1	inhibitor	–	1 µM	96
